Measured values: ChEMBL document CHEMBL4152188, “Design, synthesis and biological evaluation of C(4) substituted monobactams as antibacterial agents against multidrug-resistant Gram-negative bacteria” (Eur J Med Chem, 2018)
In brackets after ≈: the same amount, converted by molar mass. Each block holds one molecule with its values, some of them ahead of it.

Columns and labels:
Assay type in all cases: functional
Pseudomonas aeruginosa [1] = assay: Selectivity index, ratio of MIC for against IMP-4 producing Pseudomonas aeruginosa isolate 209321 to MIC for against IMP-4 producing Pseudomonas aeruginosa isolate 209321 in presence of BPL
Klebsiella pneumoniae [2] = assay: Antibacterial activity against KPC-2 producing Klebsiella pneumoniae isolate 212232 after 18 hrs by CLSI broth microdilution method; details: isolate 212232, 18 h
Klebsiella pneumoniae [3] = assay: Selectivity index, ratio of MIC for against KPC-2 producing Klebsiella pneumoniae isolate 209632 to MIC for against KPC-2 producing Klebsiella pneumoniae isolate 209632 in presence of BPL
Klebsiella pneumoniae [4] = assay: Selectivity index, ratio of MIC for against KPC-2 producing Klebsiella pneumoniae isolate 212229 to MIC for against KPC-2 producing Klebsiella pneumoniae isolate 212229 in presence of BPL
Klebsiella pneumoniae [5] = assay: Antibacterial activity against KPC-2 producing Klebsiella pneumoniae isolate 209632 after 18 hrs in presence of BPL by CLSI broth microdilution method; details: isolate 209632, 18 h
Method in brief: (§1)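 CLSI broth microdilution against clinical isolates (ESBL E. coli, KPC-2 MDR K. pneumoniae, IMP-4 MDR P. aeruginosa; five per species). Iron limitation: Mueller-Hinton broth supplemented with 16 mg/liter 2,2'-bipyridyl to complex iron and induce iron uptake systems. Read-out: MIC.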

Klebsiella pneumoniae [6] = assay: Antibacterial activity against KPC-2 producing Klebsiella pneumoniae isolate 212423 after 18 hrs in presence of BPL by CLSI broth microdilution method; details: isolate 212423, 18 h; method in brief: as §1
Pseudomonas aeruginosa [7] = assay: Antibacterial activity against IMP-4 producing Pseudomonas aeruginosa isolate 207272 after 18 hrs by CLSI broth microdilution method; details: isolate 207272, 18 h
Klebsiella pneumoniae [8] = assay: Antibacterial activity against KPC-2 producing Klebsiella pneumoniae isolate 212232 after 18 hrs in presence of BPL by CLSI broth microdilution method; details: isolate 212232, 18 h; method in brief: as §1
Pseudomonas aeruginosa [9] = assay: Selectivity index, ratio of MIC for against IMP-4 producing Pseudomonas aeruginosa isolate 209471 to MIC for against IMP-4 producing Pseudomonas aeruginosa isolate 209471 in presence of BPL
Escherichia coli [10] = assay: Antibacterial activity against extended-spectrum beta-lactamase producing Escherichia coli isolate 209285 after 18 hrs by CLSI broth microdilution method; details: isolate 209285, 18 h
Klebsiella pneumoniae [11] = assay: Antibacterial activity against KPC-2 producing Klebsiella pneumoniae isolate 209735 after 18 hrs in presence of BPL by CLSI broth microdilution method; details: isolate 209735, 18 h; method in brief: as §1
Escherichia coli [12] = assay: Selectivity index, ratio of MIC for against extended-spectrum beta-lactamase producing Escherichia coli isolate 208687 to MIC for extended-spectrum beta-lactamase producing Escherichia coli isolate 208687 in presence of BPL
Pseudomonas aeruginosa [13] = assay: Antibacterial activity against IMP-4 producing Pseudomonas aeruginosa isolate 207272 after 18 hrs in presence of BPL by CLSI broth microdilution method; details: isolate 207272, 18 h; method in brief: as §1
Escherichia coli [14] = assay: Selectivity index, ratio of MIC for against extended-spectrum beta-lactamase producing Escherichia coli isolate 106342 to MIC for extended-spectrum beta-lactamase producing Escherichia coli isolate 106342 in presence of BPL
Pseudomonas aeruginosa [15] = assay: Selectivity index, ratio of MIC for against IMP-4 producing Pseudomonas aeruginosa isolate 207272 to MIC for against IMP-4 producing Pseudomonas aeruginosa isolate 207272 in presence of BPL
Pseudomonas aeruginosa [16] = assay: Antibacterial activity against IMP-4 producing Pseudomonas aeruginosa isolate 209321 after 18 hrs in presence of BPL by CLSI broth microdilution method; details: isolate 209321, 18 h; method in brief: as §1
Escherichia coli [17] = assay: Antibacterial activity against extended-spectrum beta-lactamase producing Escherichia coli isolate 106342 after 18 hrs by CLSI broth microdilution method; details: isolate 106342, 18 h
Klebsiella pneumoniae [18] = assay: Selectivity index, ratio of MIC for against KPC-2 producing Klebsiella pneumoniae isolate 209735 to MIC for against KPC-2 producing Klebsiella pneumoniae isolate 209735 in presence of BPL
Pseudomonas aeruginosa [19] = assay: Antibacterial activity against IMP-4 producing Pseudomonas aeruginosa isolate 209471 after 18 hrs in presence of BPL by CLSI broth microdilution method; details: isolate 209471, 18 h; method in brief: as §1
Pseudomonas aeruginosa [20] = assay: Antibacterial activity against IMP-4 producing Pseudomonas aeruginosa isolate 212886 after 18 hrs by CLSI broth microdilution method; details: isolate 212886, 18 h
Pseudomonas aeruginosa [21] = assay: Antibacterial activity against IMP-4 producing Pseudomonas aeruginosa isolate 209471 after 18 hrs by CLSI broth microdilution method; details: isolate 209471, 18 h
Pseudomonas aeruginosa [22] = assay: Antibacterial activity against IMP-4 producing Pseudomonas aeruginosa isolate 212886 after 18 hrs in presence of BPL by CLSI broth microdilution method; details: isolate 212886, 18 h; method in brief: as §1
Klebsiella pneumoniae [23] = assay: Antibacterial activity against KPC-2 producing Klebsiella pneumoniae isolate 212229 after 18 hrs by CLSI broth microdilution method; details: isolate 212229, 18 h
Pseudomonas aeruginosa [24] = assay: Antibacterial activity against IMP-4 producing Pseudomonas aeruginosa isolate 208247 after 18 hrs by CLSI broth microdilution method; details: isolate 208247, 18 h
Klebsiella pneumoniae [25] = assay: Selectivity index, ratio of MIC for against KPC-2 producing Klebsiella pneumoniae isolate 212232 to MIC for against KPC-2 producing Klebsiella pneumoniae isolate 212232 in presence of BPL
Escherichia coli [26] = assay: Antibacterial activity against extended-spectrum beta-lactamase producing Escherichia coli isolate 208687 after 18 hrs by CLSI broth microdilution method; details: isolate 208687, 18 h
Escherichia coli [27] = assay: Selectivity index, ratio of MIC for against extended-spectrum beta-lactamase producing Escherichia coli isolate 212648 to MIC for extended-spectrum beta-lactamase producing Escherichia coli isolate 212648 in presence of BPL
Klebsiella pneumoniae [28] = assay: Selectivity index, ratio of MIC for against KPC-2 producing Klebsiella pneumoniae isolate 212423 to MIC for against KPC-2 producing Klebsiella pneumoniae isolate 212423 in presence of BPL
Escherichia coli [29] = assay: Antibacterial activity against extended-spectrum beta-lactamase producing Escherichia coli isolate 212648 after 18 hrs in presence of BPL by CLSI broth microdilution method; details: isolate 212648, 18 h; method in brief: as §1
Klebsiella pneumoniae [30] = assay: Antibacterial activity against KPC-2 producing Klebsiella pneumoniae isolate 212423 after 18 hrs by CLSI broth microdilution method; details: isolate 212423, 18 h
Klebsiella pneumoniae [31] = assay: Antibacterial activity against KPC-2 producing Klebsiella pneumoniae isolate 209735 after 18 hrs by CLSI broth microdilution method; details: isolate 209735, 18 h
Pseudomonas aeruginosa [32] = assay: Antibacterial activity against IMP-4 producing Pseudomonas aeruginosa isolate 208247 after 18 hrs in presence of BPL by CLSI broth microdilution method; details: isolate 208247, 18 h; method in brief: as §1
Escherichia coli [33] = assay: Antibacterial activity against extended-spectrum beta-lactamase producing Escherichia coli isolate 209285 after 18 hrs in presence of BPL by CLSI broth microdilution method; details: isolate 209285, 18 h; method in brief: as §1
Escherichia coli [34] = assay: Antibacterial activity against Escherichia coli isolate 210737 after 18 hrs by CLSI broth microdilution method; details: isolate 210737, 18 h
Escherichia coli [35] = assay: Selectivity index, ratio of MIC for against extended-spectrum beta-lactamase producing Escherichia coli isolate 209285 to MIC for extended-spectrum beta-lactamase producing Escherichia coli isolate 209285 in presence of BPL
Escherichia coli [36] = assay: Antibacterial activity against extended-spectrum beta-lactamase producing Escherichia coli isolate 212648 after 18 hrs by CLSI broth microdilution method; details: isolate 212648, 18 h
Escherichia coli [37] = assay: Antibacterial activity against Escherichia coli isolate 210737 after 18 hrs in presence of BPL by CLSI broth microdilution method; details: isolate 210737, 18 h; method in brief: as §1
Escherichia coli [38] = assay: Selectivity index, ratio of MIC for against Escherichia coli isolate 210737 to MIC for Escherichia coli isolate 210737 in presence of BPL
Pseudomonas aeruginosa [39] = assay: Antibacterial activity against IMP-4 producing Pseudomonas aeruginosa isolate 209321 after 18 hrs by CLSI broth microdilution method; details: isolate 209321, 18 h
Klebsiella pneumoniae [40] = assay: Antibacterial activity against KPC-2 producing Klebsiella pneumoniae isolate 209632 after 18 hrs by CLSI broth microdilution method; details: isolate 209632, 18 h
Klebsiella pneumoniae [41] = assay: Antibacterial activity against KPC-2 producing Klebsiella pneumoniae isolate 212229 after 18 hrs in presence of BPL by CLSI broth microdilution method; details: isolate 212229, 18 h; method in brief: as §1
Escherichia coli [42] = assay: Antibacterial activity against extended-spectrum beta-lactamase producing Escherichia coli isolate 106342 after 18 hrs in presence of BPL by CLSI broth microdilution method; details: isolate 106342, 18 h; method in brief: as §1
Escherichia coli [43] = assay: Antibacterial activity against extended-spectrum beta-lactamase producing Escherichia coli isolate 208687 after 18 hrs in presence of BPL by CLSI broth microdilution method; details: isolate 208687, 18 h; method in brief: as §1

MIC (Klebsiella pneumoniae [2]): 4 µg/mL (≈ 6.51 µM)
MIC (Klebsiella pneumoniae [5]): > 64 µg/mL
MIC (Klebsiella pneumoniae [6]): 2 µg/mL
MIC (Pseudomonas aeruginosa [7]): 64 µg/mL (≈ 104 µM)
MIC (Klebsiella pneumoniae [8]): 0.5 µg/mL
MIC (Escherichia coli [10]): 2 µg/mL (≈ 3.25 µM)
MIC (Klebsiella pneumoniae [11]): > 64 µg/mL
MIC (Pseudomonas aeruginosa [13]): 64 µg/mL
MIC (Pseudomonas aeruginosa [16]): 32 µg/mL
MIC (Escherichia coli [17]): 2 µg/mL (≈ 3.25 µM)
MIC (Pseudomonas aeruginosa [19]): 64 µg/mL
MIC (Pseudomonas aeruginosa [20]): > 64 µg/mL
MIC (Pseudomonas aeruginosa [21]): 64 µg/mL (≈ 104 µM)
MIC (Pseudomonas aeruginosa [22]): > 64 µg/mL
MIC (Klebsiella pneumoniae [23]): 2 µg/mL (≈ 3.25 µM)
MIC (Pseudomonas aeruginosa [24]): > 64 µg/mL
MIC (Escherichia coli [26]): 2 µg/mL (≈ 3.25 µM)
MIC (Escherichia coli [29]): 0.5 µg/mL
MIC (Klebsiella pneumoniae [30]): 4 µg/mL (≈ 6.51 µM)
MIC (Klebsiella pneumoniae [31]): > 64 µg/mL
MIC (Pseudomonas aeruginosa [32]): > 64 µg/mL
MIC (Escherichia coli [33]): 0.5 µg/mL
MIC (Escherichia coli [34]): 1 µg/mL (≈ 1.63 µM)
MIC (Escherichia coli [36]): 2 µg/mL (≈ 3.25 µM)
MIC (Escherichia coli [37]): 1 µg/mL
MIC (Pseudomonas aeruginosa [39]): 32 µg/mL (≈ 52.1 µM)
MIC (Klebsiella pneumoniae [40]): > 64 µg/mL
MIC (Klebsiella pneumoniae [41]): 2 µg/mL
MIC (Escherichia coli [42]): 1 µg/mL
MIC (Escherichia coli [43]): 1 µg/mL
SMILES: CC(C)C(O/N=C(\C(=O)N[C@@H]1C(=O)N(S(=O)(=O)O)[C@@H]1CN1CCNCC1)c1csc(N)n1)c1cc(=O)c(O)cn1O (some centres undefined)
Selectivity Index (Pseudomonas aeruginosa [1]): 1
Selectivity Index (Klebsiella pneumoniae [3]): 1 - 8
Selectivity Index (Klebsiella pneumoniae [4]): 1
Selectivity Index (Pseudomonas aeruginosa [9]): 1
Selectivity Index (Escherichia coli [12]): 2
Selectivity Index (Escherichia coli [14]): 2
Selectivity Index (Pseudomonas aeruginosa [15]): 1
Selectivity Index (Klebsiella pneumoniae [18]): 1 - 8
Selectivity Index (Klebsiella pneumoniae [25]): 8
Selectivity Index (Escherichia coli [27]): 4
Selectivity Index (Klebsiella pneumoniae [28]): 2
Selectivity Index (Escherichia coli [35]): 4
Selectivity Index (Escherichia coli [38]): 1

MIC (Klebsiella pneumoniae [2]): > 64 µg/mL
MIC (Klebsiella pneumoniae [5]): > 64 µg/mL
MIC (Klebsiella pneumoniae [6]): > 64 µg/mL
MIC (Pseudomonas aeruginosa [7]): > 64 µg/mL
MIC (Klebsiella pneumoniae [8]): > 64 µg/mL
MIC (Escherichia coli [10]): > 64 µg/mL
MIC (Klebsiella pneumoniae [11]): > 64 µg/mL
MIC (Pseudomonas aeruginosa [13]): > 64 µg/mL
MIC (Pseudomonas aeruginosa [16]): 64 µg/mL
MIC (Escherichia coli [17]): 64 µg/mL (≈ 118 µM)
MIC (Pseudomonas aeruginosa [19]): > 64 µg/mL
MIC (Pseudomonas aeruginosa [20]): > 64 µg/mL
MIC (Pseudomonas aeruginosa [21]): > 64 µg/mL
MIC (Pseudomonas aeruginosa [22]): > 64 µg/mL
MIC (Klebsiella pneumoniae [23]): > 64 µg/mL
MIC (Pseudomonas aeruginosa [24]): > 64 µg/mL
MIC (Escherichia coli [26]): 64 µg/mL (≈ 118 µM)
MIC (Escherichia coli [29]): > 64 µg/mL
MIC (Klebsiella pneumoniae [30]): > 64 µg/mL
MIC (Klebsiella pneumoniae [31]): > 64 µg/mL
MIC (Pseudomonas aeruginosa [32]): > 64 µg/mL
MIC (Escherichia coli [33]): > 64 µg/mL
MIC (Escherichia coli [34]): > 64 µg/mL
MIC (Escherichia coli [36]): > 64 µg/mL
MIC (Escherichia coli [37]): > 64 µg/mL
MIC (Pseudomonas aeruginosa [39]): 64 µg/mL (≈ 118 µM)
MIC (Klebsiella pneumoniae [40]): > 64 µg/mL
MIC (Klebsiella pneumoniae [41]): > 64 µg/mL
MIC (Escherichia coli [42]): 64 µg/mL
MIC (Escherichia coli [43]): 2 µg/mL
SMILES: C=CC1[C@H](NC(=O)/C(=N\OC(c2cc(=O)c(O)cn2O)C(C)C)c2csc(N)n2)C(=O)N1S(=O)(=O)O (some centres undefined)
Selectivity Index (Pseudomonas aeruginosa [1]): 1
Selectivity Index (Escherichia coli [12]): 32
Selectivity Index (Escherichia coli [14]): 1
Selectivity Index (Escherichia coli [27]): 1 - 32
Selectivity Index (Escherichia coli [35]): 1 - 32
Selectivity Index (Escherichia coli [38]): 1 - 32
